Key:
Test in all cases: Plaque inhibition test in fcwf-4 cells
type I FIPV strain KU-2 = type: cell-based, feline infectious peritonitis virus; settings: for Plaque reduction by serial dilutions of peptides: peptide 160, 80 and 40 μM, triplicate
Procedure, shortened: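 Strain KU-2 plaque assay in fcwf-4 cells. Peptide from a 10 mM DMSO stock was diluted to 100 μM, or to 160, 80 and 40 μM, in medium with 2% FCS and 25 μg/mL DEAE-dextran, with 30 min RT pretreatment; 1% DMSO was the solvent control. Without washing, 10 μL of 8000 pfu/mL virus added, 30 min at 37 °C. Wash, carboxymethyl cellulose overlay, 2 days at 37 °C, crystal violet. % plaque inhibition against virus-alone wells.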

[1] = system: type II FIPV strain 79-1146; type: cell-based, feline infectious peritonitis virus; settings: peptide 100 μM
Procedure, shortened: (§1)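 Peptide (10 mM DMSO stock) diluted to 100 μM in medium with 2% FCS and 25 μg/mL DEAE-dextran, then applied to fcwf-4 cells for 30 min at RT. Same-fold DMSO (1%) served as solvent control. Without washing, 10 μL of 8000 pfu/mL virus added for 30 min at 37 °C. Cells washed, overlaid with 2% FCS/1.5% carboxymethyl cellulose for 2 days at 37 °C, formalin-fixed and crystal violet-stained. % plaque inhibition calculated against virus-alone wells.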

FCV strain F4 = type: cell-based, feline calicivirus; settings: peptide 100 μM, fcwf-4 cells 30 min RT, triplicate
Procedure, shortened: as §1

FHV strain C7301 = type: cell-based, feline herpesvirus; settings: peptide 100 μM, fcwf-4 cells 30 min RT, triplicate
Procedure, shortened: as §1

type I FIPV strain UCD-1 = type: cell-based, feline infectious peritonitis virus; settings: peptide 100 μM
Procedure, shortened: as §1

type I FIPV strain Black = type: cell-based, feline infectious peritonitis virus; settings: peptide 100 μM
Procedure, shortened: as §1

[2] = fcwf-4 cells 30 min RT, vs 1% DMSO, triplicate

## LFYKYTSLQGLYTYSNLVEL [I-S1-22]
Type I FIPV strain KU-2
  Plaque reduction by serial dilutions of peptides: dose-dependent

## VNFSISSVEEYGFWTIAYTN [I-S1-8]
Type I FIPV strain KU-2
  Plaque reduction by serial dilutions of peptides: dose-dependent

## YHWMNVTLHVVLNDTEKKYD [I-S1-16]
[1]; fcwf-4 cells
  Plaque inhibition, type II FIPV strain 79-1146: less than 50%
[1]; [2]
  Inhibition of infection by type II FIPV strain 79-1146: significantly inhibited
FCV strain F4
  Inhibitory effect on infection by FCV strain F4: no inhibitory effects
FHV strain C7301
  Inhibitory effect on infection by FHV strain C7301: no inhibitory effects
Type I FIPV strain UCD-1; fcwf-4 cells
  Plaque inhibition, type I FIPV strain UCD-1: ≥ 50%
Type I FIPV strain UCD-1; [2]
  Inhibition of infection by type I FIPV strain UCD-1: significantly inhibited
Type I FIPV strain KU-2; peptide 100 μM
  Plaque inhibition, type I FIPV strain KU-2: ≥ 50%
Type I FIPV strain KU-2
  Plaque reduction by serial dilutions of peptides: dose-dependent
Type I FIPV strain Black; fcwf-4 cells
  Plaque inhibition, type I FIPV strain Black: ≥ 50%
Type I FIPV strain Black; [2]
  Inhibition of infection by type I FIPV strain Black: significantly inhibited

## YTDVMVDVNGTAITRLFYCD [I-S1-10]
Type I FIPV strain KU-2
  Plaque reduction by serial dilutions of peptides: dose-dependent

Reference: PMC7114445 (Virus Research, 2015)
